ChEMBL document CHEMBL4513216, “Probing the Open Global Health Chemical Diversity Library for Multistage-Active Starting Points for Next-Generation Antimalarials” (ACS Infect Dis, 2020)

Assay: Toxicity liver stage against HepG2, at 10uM
Type: cell-based
Set-up: test concentration 10 uM, cell line HepG2-A16-CD81EGFP
Conditions: human, HepG2-A16-CD81EGFP cells; read-out: INHIBITION
Method in brief: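 Uninfected HepG2-A16-CD81EGFP cells, 3 × 10^3 per well, 1536-well, plated on prespotted compound at 10 μM final, parasite-free screening media added to match infected plates; puromycin 10 μM positive, DMSO 0.5% negative; run in parallel with 48 h PbLuc assay at 37 °C, 5% CO2; viability by CellTiter-Glo luminescence, normalized to controls.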

Row | SMILES | cytotoxicity at 10 µM
1 | O=C1CC(N2CCN(c3ccc(F)cc3)CC2)C(=O)N1Cc1cccs1 (stereo not given) | -0.31%
2 | CN1CCC(N2CC[C@H](c3nc4ccc(C(F)(F)F)cc4[nH]3)C2)CC1 | -10.2%
3 | Cc1ccc(-c2ccc(=O)n(CC(=O)Nc3nccs3)n2)cc1 | -10.2%
4 | Cc1cccc2nc(CSCC(=O)Nc3nnc(C(C)C)s3)cc(=O)n12 | -3.95%
5 | CC(=O)N1N=C(c2ccco2)OC1C(=O)N(C)CCc1ccccc1 (stereo not given) | -0.0253%
6 | COc1cc2nc(C)n(CC(=O)NCCC(C)C)c(=O)c2cc1OC | -3.79%
7 | CSc1sc2c(O)cc(=O)[nH]c2c1C(N)=O | -2.1%
8 | COc1cccc2c1ccn2CCC(=O)Nc1c2c(nn1C)CSC2 | 5.11%
9 | CC(=O)Nc1nc2c(s1)CN(CC(=O)Nc1ccc(C)c(Cl)c1)CC2 | -6.17%
10 | COc1ccc(-n2nnc(C(=O)NCC3CCCCC3)n2)cc1 | 1.01%
11 | O=C(c1nnn(-c2ccccc2F)c1-c1ccccn1)N1CCSCC1 | 1.32%
12 | Cc1csc(NC(=O)C2CSCCC(=O)N2)n1 (stereo not given) | 4.14%
13 | Cc1cs/c(=N\C(=O)c2c3c(nc4onc(C)c24)CCC3)[nH]1 | 1.26%
14 | CNC(=O)[C@H]1C[C@@H]2CN(C(=O)c3cscn3)C[C@@H]2N1S(C)(=O)=O | -5.17%
15 | CCn1cc(S(=O)(=O)N2CCN(S(=O)(=O)c3ccc(Br)s3)CC2)c(C)n1 | 4.64%
16 | Cn1cc(S(=O)(=O)NCc2ccc(F)cc2)cn1 | 1.25%
17 | COCc1nc(N(C)C)ncc1C(=O)NC(C)c1ccccc1 (stereo not given) | 6.03%
18 | Cc1cc(Oc2ccccc2)nc(C2CCN(CCO)CC2)n1 | -1.99%
19 | CC(C)(C)NC(=O)[C@@H]1CNC[C@]12Cc1ccccc1C(=O)N2 | -0.42%
20 | COCC1CN(C(C)=O)CCN(c2cc(C)ncn2)C1 (stereo not given) | 4.96%
21 | O=C(O)C1(Cc2cc(-c3ccc(F)cc3F)no2)CCOCC1 | 3.37%
22 | CC(C)NC(=O)c1cc(-c2ccc(S(C)(=O)=O)cc2)nc2c1cnn2C | 4.21%

Row | SMILES | cytotoxicity at 10 µM
23 | O=C(N1CCOCC1)N1CCN(c2ccc(Cl)nn2)C(=O)C1 | 8.57%
24 | COc1ncc(C(F)(F)F)c(C(=O)O)c1Cl | 16.7%
25 | O=C(O)c1cc(NS(=O)(=O)c2ccccc2F)ccc1N1CCSCC1 | -5.27%
26 | O=C(O)CCCc1ccc2c(c1)CC(=O)N2 | 1.51%
27 | CC(C)CCC(=O)N1CCN(C(=O)c2ccc3nccn3c2)CC1 | 7.42%
28 | O=C(c1cnc(NCc2sccc2Br)c(Cl)c1)N1CCCCC1 | 6.36%
29 | CN1CCC(NC(=O)c2cc(Cl)cc(Br)c2O)C1=O (stereo not given) | 4.84%
30 | CC(=O)N1CCCN(C(=O)NC(C)Cn2ccnc2)CC1 (stereo not given) | 4.52%
31 | N#CC1COCCN1S(=O)(=O)c1ccc(F)c(Br)c1 (stereo not given) | 4.43%
32 | O=C1CCCN1CCCN1CCCC1Cn1cccn1 (stereo not given) | -1.82%
33 | N#Cc1ccc(CN2CCN(c3ccncc3Cl)CC2=O)cc1 | 4.64%
34 | Cc1cc(CN(C)C(=O)NC(C)Cc2ccc(O)cc2)no1 (stereo not given) | 4.93%
35 | Cc1ccccc1CCCN(C)S(C)(=O)=O | 5.41%
36 | CCn1cc(C(=O)N(C)Cc2c(F)cccc2Cl)cn1 | -4.66%
37 | CC(=O)N1CCC(C(=O)N2CCC(=Cc3cccc(F)c3)CC2)CC1 | 3.5%
38 | COc1cccc(COCC(=O)NC(C(N)=O)c2ccccc2)c1 (stereo not given) | -3.73%
39 | N#Cc1cccc(S(=O)(=O)NC(=O)c2csc(-c3ccco3)n2)c1 | 4.34%
40 | COC(CNC(=O)c1ccoc1)c1cccc(Cl)c1 (stereo not given) | 3.3%
41 | Cc1nc(-c2ccco2)ccc1C(=O)NCCCN1CCOCC1 | -4.02%
42 | CCCc1noc(CCC(=O)N2CCN(C)CC2c2ccccc2)n1 (stereo not given) | -7.47%
43 | CCCNC(=O)CNC(=O)c1scnc1C | 8.86%
44 | CCc1nnc2n1CCN(CC(=O)N(CC)C1=CCCCC1)C2 | -0.0192%

Row | SMILES | cytotoxicity at 10 µM
45 | Cc1cccc(NC(=O)[C@@H]2CCCN2Cc2nnc(C(C)C)n2C)n1 | 5.81%
46 | Cc1ccccc1N1CCN(C(=O)c2cccnc2-n2cncn2)CC1 | 8.35%
47 | N#Cc1cccnc1NCCNC(=O)N1CCCC(N2CCCC2)C1 (stereo not given) | 7.61%
48 | CCCN1CCC(CNC(=O)N2CCCC2c2c(C)n[nH]c2C)CC1 (stereo not given) | -0.686%
49 | O=C(NCCOc1ncc(Cl)cc1Cl)c1ccoc1 | 0.191%
50 | CCN(Cc1nnsc1Cl)C(C)c1ccc(C#N)cc1 (stereo not given) | 18.9%
51 | CC(C)Nc1cccc(CNC(=O)N2CCCC2)c1 | 1.98%
52 | COc1ccccc1C(=O)N1CCC(O)(c2cccc(C)c2C)CC1 | 12.1%
53 | CCc1ccc(CCC(=O)NCc2nnc[nH]2)cc1 | 7.47%
54 | CC1CN(C(=O)c2ccnc(OCCN(C)C)c2)c2ccccc21 (stereo not given) | -0.343%
55 | CCS(=O)(=O)CCN1CCN(C(C)c2cccnc2)CC1 (stereo not given) | 8.65%
56 | CC(C)(C)OC(=O)N1CC(CC(=O)NCc2ccnc(C3CC3)c2)C1 | 5.54%
57 | O=C(Nc1ccccn1)C1CCN(Cc2cc3c(cc2O)OCO3)CC1 | 7.19%
58 | CC(=O)c1cccc(S(=O)(=O)N2CCC(c3noc(C)n3)CC2)c1 | 7.85%
59 | Cc1csc(C2(NCc3csc(C4CC4)n3)CCCC2)n1 | 4.32%
60 | CC(C1CC1)N(CC(=O)NC(=O)NC1CC1)C1CC1 (stereo not given) | 4.84%
61 | CCn1c(CN2CCOC(Cn3cncn3)C2)nc2c(F)cccc21 (stereo not given) | -5.42%
62 | Cc1csc(CN2CC(CO)Oc3ccccc32)n1 (stereo not given) | 6.62%
63 | O=C(Nc1cccs1)NC(CCCO)c1ccccc1 (stereo not given) | 9.18%
64 | O=C1C(Nc2nccn3cnnc23)CCCN1c1ccccc1Cl (stereo not given) | 9.05%
65 | O=C(Cc1ccccn1)N1CCN(CC2CC2)c2ncccc2C1 | 1.34%
66 | Cn1c(-c2ccc(F)cc2)cn2cc(C(=O)N3CCC(N)C3)nc2c1=O (stereo not given) | 4.43%

Row | SMILES | cytotoxicity at 10 µM
67 | Cc1cccc2cc(C(=O)N3CCC(F)(F)CC3)n(C)c12 | 3.76%
68 | CC1(C)CNC(=O)c2nc(CCN3CCCCC3CO)[nH]c2C1 (stereo not given) | -3.24%
69 | O=C1CCC2(CCN(CC[C@H](O)c3ccccc3)CC2)CN1CCO | -4%
70 | CCN1CC2(CCC1=O)CCN(Cc1cc(F)ccc1Cl)CC2 | 6.58%
71 | Cc1n[nH]c(C)c1CCN(C)c1ccc(-c2nc(C3CC3)no2)cn1 | 2.08%
72 | CCc1[nH]c2ccc(CNc3cncc(C(=O)N(C)C)n3)cc2c1C | 7.59%
73 | CCCn1c(C)c(CC(=O)N[C@H](C)C(=O)OC)c2c1CC(C)(C)CC2=O | -2.06%
74 | Cc1cc(C(=O)N2CCC3(CC(=O)NC3=O)C2)c(-c2ccccc2)o1 (stereo not given) | -3.15%
75 | O=C(c1cccc(O)c1)N1C[C@@H](CN2CCCCC2)[C@@H](CO)C1 | -2.88%
76 | OCC1(O)CCN(c2ncccc2C(F)(F)F)CC1 | -13.6%
77 | CCN(C)C[C@@H]1CN(C(=O)NC2CCCCC2)C[C@@H]1CO | -1.53%
78 | CC(=O)N[C@@H]1CN(C(=O)c2cnccn2)C[C@H]1c1ccc(C)cc1 | 6.62%
79 | O=C(NCCc1c[nH]cn1)c1ccccc1C1CCNC1 (stereo not given) | 12.8%
80 | CC(=O)NCc1nc(CC(C)C)nn1-c1cccc(C)c1 | 6.54%
81 | Cc1ccccc1C(CC(=O)NCC(N)=O)c1ccccc1 (stereo not given) | 5.17%
82 | Cc1nc(C(F)(F)F)nc(N2CCC(O)(C(=O)O)CC2)c1C | 10.4%
83 | O=C(c1ccc(S(=O)(=O)N2CCSCC2)cc1)N1CCCCCC1 | 13.9%
84 | Cc1nc(-c2cc(Cl)c3c(c2)CC(CN)O3)c[nH]1 (stereo not given) | -12.2%
85 | Cc1cc(C)n2nc(CC(=O)N[C@H]3C[C@H]4CN(C)CCN4C3)nc2n1 | -2.9%
86 | O=C(NCC(O)c1cccc(F)c1)C1CCN(C(=O)C2CCC2)CC1 (stereo not given) | 4.43%
87 | O=C1OCCN1Cc1ncnn1Cc1c(F)cccc1Cl | -1.26%
88 | Cc1nc(NC(=O)C(C)N2CCN(c3ccccc3F)CC2)sc1C (stereo not given) | -0.879%

Row | SMILES | cytotoxicity at 10 µM
89 | Cc1noc(C)c1CN1C[C@@H](NS(=O)(=O)N(C)C)[C@H](C(C)C)C1 | 3.61%
90 | CC(C)n1ccnc1C1CCCN(c2ccccn2)C1 (stereo not given) | 1.28%
91 | COc1ccc(CN(C)[C@@H]2CN(C(=O)c3cccs3)C[C@H]2O)cc1 | -0.619%
92 | Cn1cc(CCNC(=O)NCc2ccc3c(c2)OCCO3)cn1 | -10.7%
93 | Cc1cnn(CC2CCCN2C(=O)c2cccc3[nH]ncc23)c1 (stereo not given) | -10.8%
94 | Cc1ccc(C(=O)NS(=O)(=O)c2ccccc2C)c(=O)[nH]1 | -8.48%
95 | Cc1cc(OCC(=O)N2CCCC(c3ccn[nH]3)C2)no1 (stereo not given) | 0.0241%
96 | Cn1cnc2c1CCN(CCS(=O)(=O)c1ccccc1)C2 | -3.32%
97 | Cc1nc(C)n(CC2CN(CCCOc3ccccc3C)CCO2)n1 (stereo not given) | 5.63%
98 | CC(O)CN1CCC(CNCc2cccc(C(N)=O)c2)CC1 (stereo not given) | -8.99%
99 | Cc1nc(C)n(CC2CCCN2Cc2cscn2)n1 (stereo not given) | -2.05%
100 | CCn1cc(CN2C[C@@H]3CCCN3C[C@@H]2CCSC)cn1 | -13.9%
101 | CC(C)N(C)Cc1cnc2n1CCN(C(=O)Cc1ccccn1)C2 | -0.405%
102 | CN(C)CCNC(=O)C1Cc2nc(-c3ccccc3)sc2N1CC1CC1 (stereo not given) | 5.15%
103 | O=C(CO[C@@H]1CC[C@H]2[C@H]1OCCN2c1ncccn1)N1CCCC1 | -7.58%
104 | O=C(NC1CC1)N1CCn2c(Cn3cccn3)cnc2C1 | -72.8%
105 | CCC1=N[C@@]2(CC[C@@H]3CN(CC4CC4)C[C@@H]32)C(=O)N1C | 0.153%
106 | NC(=O)N1CCC2(CCN(Cc3ccccn3)C2=O)C1 (stereo not given) | 3.39%
107 | CS(=O)(=O)N1C[C@H]2CCCN(Cc3cccs3)[C@H]2C1 | 7.69%
108 | Cc1noc(C)c1CN1CCO[C@H]2CN(C(=O)N3CCCC3)C[C@H]21 | 8.01%
109 | CC1CCN(c2nc3cn(-c4ccc(F)cc4)c(=O)c-3c[nH]2)CC1 | 3.47%
110 | O=C1NCC2(CCC(C(=O)N3CCC(O)CC3)CC2)Oc2ccccc21 (stereo not given) | -21.7%
